Results: publication PMC3099401 (Journal of agricultural and food chemistry, 2011)
One block for each molecule: values may come before it.

Tests used:
neuroblastoma cells [1] = experiment: In vitro cell viability; assay type: cell-based; conditions: 4 days, normalized to DMSO controls; for effect on viability: 100 and 200 μM
NGP neuroblastoma cells = experiment: Calcium imaging with fura-2, NGP; assay type: cell-based; conditions: 100 μM
[2] = tested on: SK-N-AS neuroblastoma cells; experiment: Calcium imaging with fura-2, SK-N-AS; assay type: cell-based; conditions: 100 μM
[3] = tested on: SK-N-AS neuroblastoma cells; experiment: In vivo efficacy, SK-N-AS xenograft mouse model; design: species or system athymic nu/nu mice
neuroblastoma cells [4] = experiment: Cellular uptake by live-cell multiphoton microscopy; assay type: cell-based; conditions: 37°C
Outline: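 Live neuroblastoma cells in HBSS kept at 37°C on a stage incubator. Two-photon imaging used 765 nm Ti:Sapphire excitation, a 20× objective and a GaAsP photon-counting detector, with 1024×1024 images at identical laser power. Imaging ran from 90 s (the earliest possible) and at 5 min after adding 100 μM test compound, then again 5 min after an HBSS wash and after re-addition.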

Structure (SMILES): O=C(O)[C@H]1O[C@@H](Oc2cc(O)cc(/C=C/c3ccc(O)cc3)c2)[C@H](O)[C@@H](O)[C@@H]1O [3-Glu-Res, 3-O-glucuronidated Res]
effect on viability (neuroblastoma cells [1]): no effect on viability

Structure (SMILES): O=C(O)[C@H]1O[C@@H](Oc2ccc(/C=C/c3cc(O)cc(O)c3)cc2)[C@H](O)[C@@H](O)[C@@H]1O [4′-Glu-Res, 4′-O-glucuronidated Res]
effect on viability (neuroblastoma cells [1]): no effect on viability

time after addition until cells become brightly fluorescent (neuroblastoma cells [4]; earliest time point that can be taken): ≤ 90 s
Structure (SMILES): Oc1ccc(/C=C/c2cc(O)cc(O)c2)cc1 [Res, resveratrol]
change in [Ca^2+]i (fura-2 fluorescence) (NGP neuroblastoma cells): rise in [Ca^2+]i
change in [Ca^2+]i (fura-2 fluorescence) [2]: rise in [Ca^2+]i
tumor regression ([3]; direct injection into the tumor, 250mg/kg, block copolymer formulation): regression of the tumor was then observed
tumor inhibition compared to vehicle-treated controls ([3]; peri-tumor, 5 injections of 200 μL R-P104 (approx. 5.0 mg Res each) over two weeks): about 88%
reduction of the number of viable cells (neuroblastoma cells [1]; 100 μM): ~85%
cellular uptake (cellular fluorescence, excited at 765 nm) (neuroblastoma cells [4]; 100 μM, HBSS): enters and then permeates throughout the cell

Structure (SMILES): O=S(=O)(O)Oc1cc(O)cc(/C=C/c2ccc(O)cc2)c1 [monosulf-Res, Res 3-O-sulfate]
effect on viability (neuroblastoma cells [1]): no effect on viability
